Results as given in ChEMBL document CHEMBL4837207, “Discovery of pyrrolo[2,3-d]pyrimidine derivatives as potent Axl inhibitors: Design, synthesis and biological evaluation” (Eur J Med Chem, 2021).

Key:
[1] = Toxicity in nude mouse xenografted with mouse BaF3 cells stably expressing human TEL-AXL assessed as body weight at 10 to 100 mg/kg, po administered once daily for 14 consecutive days; type: organism-based; conditions: in vivo, 336 h, dose 10-100 mg/kg, time 14 day
Summary of the method: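 BaF3/TEL-Axl cells implanted subcutaneously in nude mice and grown to 700–800 mm³; 1.5 mm³ tumor fragments then transplanted sc into the right flank. At 100–200 mm³, mice were randomized (n = 6 per treated group, 12 vehicle). Oral dosing once daily for 14 days at 10 or 50 mg/kg, with the higher dose raised to 100 mg/kg from day 8. Body weight tracked throughout treatment.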

[2] = biological target: Epidermal growth factor receptor (Homo sapiens, UniProt P00533); experiment: Inhibition of EGFR (unknown origin) by ELISA
[3] = AUC (0 to infinity) in Sprague-Dawley rat at 3 mg/kg, po via gavage measured up to 24 hrs by LC-MS analysis; type: ADME, organism-based; parameters: route oral, dose 3 mg/kg, time <=24; conditions: in vivo
Summary of the method: (§1)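 Male Sprague-Dawley rats (n = 3) dosed once by oral gavage at 3 mg/kg as a solution in 5% DMSO/95% (0.5% CMC-Na). Blood sampled at 0.25, 0.5, 1, 2, 4, 6, 8 and 24 h, kept on wet ice, serum separated by centrifugation and stored at -20 °C. Serum levels measured by LC-MS/MS; parameters reported as means.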

[4] = biological target: T1, Tyrosine-protein kinase receptor UFO (Mus musculus) (UniProt Q00993); experiment: Inhibition of AXL in mouse BaF3 cells assessed as reduction in AKT phosphorylation at S473 residue by Western blot analysis; type: cell-based; conditions: dose 0.1-10 nM
T1 sequence (whole entry): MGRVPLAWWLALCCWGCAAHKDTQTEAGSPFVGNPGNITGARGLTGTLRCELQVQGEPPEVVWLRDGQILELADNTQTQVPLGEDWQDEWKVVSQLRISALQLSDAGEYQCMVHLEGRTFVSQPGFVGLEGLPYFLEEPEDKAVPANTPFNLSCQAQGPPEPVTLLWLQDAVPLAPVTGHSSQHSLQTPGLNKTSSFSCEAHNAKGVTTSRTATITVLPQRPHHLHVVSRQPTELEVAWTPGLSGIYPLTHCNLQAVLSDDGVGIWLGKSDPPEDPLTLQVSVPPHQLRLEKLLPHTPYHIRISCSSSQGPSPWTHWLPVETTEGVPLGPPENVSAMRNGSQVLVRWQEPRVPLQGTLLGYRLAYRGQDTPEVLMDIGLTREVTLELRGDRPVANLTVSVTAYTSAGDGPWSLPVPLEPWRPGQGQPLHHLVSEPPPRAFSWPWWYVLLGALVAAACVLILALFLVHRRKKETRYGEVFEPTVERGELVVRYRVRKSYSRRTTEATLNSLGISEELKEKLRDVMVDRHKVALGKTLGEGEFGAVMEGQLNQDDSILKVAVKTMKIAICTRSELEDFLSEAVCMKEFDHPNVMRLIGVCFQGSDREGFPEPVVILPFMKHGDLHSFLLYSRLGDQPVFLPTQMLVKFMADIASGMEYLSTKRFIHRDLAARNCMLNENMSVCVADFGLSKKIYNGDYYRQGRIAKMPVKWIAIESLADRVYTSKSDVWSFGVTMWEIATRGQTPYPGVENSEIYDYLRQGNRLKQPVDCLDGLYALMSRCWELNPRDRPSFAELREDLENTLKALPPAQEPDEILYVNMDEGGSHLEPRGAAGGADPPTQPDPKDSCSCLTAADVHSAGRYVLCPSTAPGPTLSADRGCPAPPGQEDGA
Summary of the method: (§2)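 Cells in exponential growth (BaF3 engineered to stably express constitutively active human wild-type TEL-Axl; MKN-45) exposed to the indicated concentrations for 2 h, then lysed in 1× SDS sample buffer. Phosphorylated proteins detected by Western blot.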

[5] = Half life in Sprague-Dawley rat at 3 mg/kg, po via gavage measured up to 24 hrs by LC-MS analysis; type: ADME, organism-based; conditions: in vivo; summary of the method: as §1
[6] = biological target: T2, Tyrosine-protein kinase receptor UFO (Homo sapiens, UniProt P30530); experiment: Inhibition of AXL (unknown origin) by ELISA
T2 sequence (P30530 whole entry): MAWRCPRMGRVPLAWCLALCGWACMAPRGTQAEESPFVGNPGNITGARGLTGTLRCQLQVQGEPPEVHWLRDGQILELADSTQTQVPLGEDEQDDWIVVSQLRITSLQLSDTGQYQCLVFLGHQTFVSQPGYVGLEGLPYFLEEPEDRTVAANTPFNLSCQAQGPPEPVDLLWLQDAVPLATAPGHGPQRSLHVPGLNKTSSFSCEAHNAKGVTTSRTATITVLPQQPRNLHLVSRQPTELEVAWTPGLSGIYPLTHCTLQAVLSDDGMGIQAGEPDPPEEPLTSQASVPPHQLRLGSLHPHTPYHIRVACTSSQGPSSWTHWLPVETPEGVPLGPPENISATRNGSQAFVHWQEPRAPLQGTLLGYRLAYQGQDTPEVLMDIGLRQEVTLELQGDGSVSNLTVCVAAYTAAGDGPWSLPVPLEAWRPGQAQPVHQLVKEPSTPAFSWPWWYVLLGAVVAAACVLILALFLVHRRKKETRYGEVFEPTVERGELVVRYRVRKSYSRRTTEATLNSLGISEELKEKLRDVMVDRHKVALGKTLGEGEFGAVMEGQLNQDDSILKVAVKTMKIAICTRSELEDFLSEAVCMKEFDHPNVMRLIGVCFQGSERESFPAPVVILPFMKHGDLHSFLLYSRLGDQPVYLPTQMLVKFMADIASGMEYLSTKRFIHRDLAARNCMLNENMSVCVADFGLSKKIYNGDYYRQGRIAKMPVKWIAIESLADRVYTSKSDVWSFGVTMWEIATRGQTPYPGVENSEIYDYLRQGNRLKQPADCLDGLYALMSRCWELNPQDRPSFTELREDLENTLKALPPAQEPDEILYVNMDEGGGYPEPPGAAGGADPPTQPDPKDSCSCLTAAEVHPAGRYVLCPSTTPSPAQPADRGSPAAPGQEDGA

[7] = test system: MKN-45; experiment: Antiproliferative activity against human MKN-45 cells incubated for 72 hrs; type: functional, cell-based; conditions: MKN-45, 72 h
Summary of the method: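 MKN-45 cells (MET-amplified gastric carcinoma) grown in the supplier-recommended medium and serum, seeded at low density and treated the next day across a concentration range for 72 h. Proliferation read by SRB or CCK-8. IC50 obtained from a four-parameter concentration-response fit; mean ± SD of two independent assays.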

[8] = biological target: Receptor tyrosine-protein kinase erbB-2 (Homo sapiens, UniProt P04626); experiment: Inhibition of ERBB2 (unknown origin) by ELISA
[9] = biological target: Vascular endothelial growth factor receptor 2 (Homo sapiens, UniProt P35968); experiment: Inhibition of VEGFR2 (unknown origin) by ELISA
[10] = Tmax in Sprague-Dawley rat at 3 mg/kg, po via gavage measured up to 24 hrs by LC-MS analysis; type: ADME, organism-based; conditions: in vivo; summary of the method: as §1
[11] = biological target: Hepatocyte growth factor receptor (Homo sapiens, UniProt P08581); experiment: Inhibition of c-met phosphorylation at Y1234/Y1235 residues in human MKN-45 cells by Western blot analysis; type: cell-based; conditions: dose 2.5-20 nM; summary of the method: as §2
Hepatocyte growth factor receptor, sequence (P08581 whole entry): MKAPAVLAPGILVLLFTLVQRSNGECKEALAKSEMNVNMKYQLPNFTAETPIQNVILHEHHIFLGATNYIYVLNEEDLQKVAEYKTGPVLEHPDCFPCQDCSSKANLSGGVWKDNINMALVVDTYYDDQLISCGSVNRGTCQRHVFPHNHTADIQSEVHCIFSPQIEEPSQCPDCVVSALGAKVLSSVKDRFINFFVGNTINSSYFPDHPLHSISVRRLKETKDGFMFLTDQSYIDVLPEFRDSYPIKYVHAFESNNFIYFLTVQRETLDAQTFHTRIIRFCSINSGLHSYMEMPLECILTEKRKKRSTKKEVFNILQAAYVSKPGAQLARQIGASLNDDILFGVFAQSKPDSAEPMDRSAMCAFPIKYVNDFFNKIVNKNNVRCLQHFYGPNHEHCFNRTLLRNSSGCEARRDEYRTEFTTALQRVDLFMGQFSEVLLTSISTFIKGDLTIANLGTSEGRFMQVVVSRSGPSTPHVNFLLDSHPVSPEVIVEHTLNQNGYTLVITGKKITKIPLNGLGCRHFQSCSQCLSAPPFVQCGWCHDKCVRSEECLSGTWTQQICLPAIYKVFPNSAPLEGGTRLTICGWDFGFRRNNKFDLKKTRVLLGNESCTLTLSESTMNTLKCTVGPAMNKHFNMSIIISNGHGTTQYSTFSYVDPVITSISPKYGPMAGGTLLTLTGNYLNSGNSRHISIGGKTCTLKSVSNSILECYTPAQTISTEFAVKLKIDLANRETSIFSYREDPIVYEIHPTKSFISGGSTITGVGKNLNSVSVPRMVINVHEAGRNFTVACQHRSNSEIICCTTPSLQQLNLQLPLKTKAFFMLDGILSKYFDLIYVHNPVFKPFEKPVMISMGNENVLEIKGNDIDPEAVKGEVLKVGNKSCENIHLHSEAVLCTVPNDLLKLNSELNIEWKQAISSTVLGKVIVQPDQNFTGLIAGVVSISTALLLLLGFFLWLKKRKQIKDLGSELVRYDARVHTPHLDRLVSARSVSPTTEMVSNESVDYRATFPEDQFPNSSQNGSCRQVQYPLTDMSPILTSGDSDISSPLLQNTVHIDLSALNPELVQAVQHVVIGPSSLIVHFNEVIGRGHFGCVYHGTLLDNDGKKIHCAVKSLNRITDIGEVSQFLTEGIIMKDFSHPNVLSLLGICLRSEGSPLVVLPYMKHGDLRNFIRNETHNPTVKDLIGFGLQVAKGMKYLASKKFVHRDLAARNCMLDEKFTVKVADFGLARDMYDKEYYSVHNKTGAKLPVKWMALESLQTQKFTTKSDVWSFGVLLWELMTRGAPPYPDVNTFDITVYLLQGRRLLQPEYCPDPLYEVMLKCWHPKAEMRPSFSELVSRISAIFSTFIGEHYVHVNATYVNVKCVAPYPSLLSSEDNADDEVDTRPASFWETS

Vascular endothelial growth factor receptor 2, sequence (P35968 whole entry): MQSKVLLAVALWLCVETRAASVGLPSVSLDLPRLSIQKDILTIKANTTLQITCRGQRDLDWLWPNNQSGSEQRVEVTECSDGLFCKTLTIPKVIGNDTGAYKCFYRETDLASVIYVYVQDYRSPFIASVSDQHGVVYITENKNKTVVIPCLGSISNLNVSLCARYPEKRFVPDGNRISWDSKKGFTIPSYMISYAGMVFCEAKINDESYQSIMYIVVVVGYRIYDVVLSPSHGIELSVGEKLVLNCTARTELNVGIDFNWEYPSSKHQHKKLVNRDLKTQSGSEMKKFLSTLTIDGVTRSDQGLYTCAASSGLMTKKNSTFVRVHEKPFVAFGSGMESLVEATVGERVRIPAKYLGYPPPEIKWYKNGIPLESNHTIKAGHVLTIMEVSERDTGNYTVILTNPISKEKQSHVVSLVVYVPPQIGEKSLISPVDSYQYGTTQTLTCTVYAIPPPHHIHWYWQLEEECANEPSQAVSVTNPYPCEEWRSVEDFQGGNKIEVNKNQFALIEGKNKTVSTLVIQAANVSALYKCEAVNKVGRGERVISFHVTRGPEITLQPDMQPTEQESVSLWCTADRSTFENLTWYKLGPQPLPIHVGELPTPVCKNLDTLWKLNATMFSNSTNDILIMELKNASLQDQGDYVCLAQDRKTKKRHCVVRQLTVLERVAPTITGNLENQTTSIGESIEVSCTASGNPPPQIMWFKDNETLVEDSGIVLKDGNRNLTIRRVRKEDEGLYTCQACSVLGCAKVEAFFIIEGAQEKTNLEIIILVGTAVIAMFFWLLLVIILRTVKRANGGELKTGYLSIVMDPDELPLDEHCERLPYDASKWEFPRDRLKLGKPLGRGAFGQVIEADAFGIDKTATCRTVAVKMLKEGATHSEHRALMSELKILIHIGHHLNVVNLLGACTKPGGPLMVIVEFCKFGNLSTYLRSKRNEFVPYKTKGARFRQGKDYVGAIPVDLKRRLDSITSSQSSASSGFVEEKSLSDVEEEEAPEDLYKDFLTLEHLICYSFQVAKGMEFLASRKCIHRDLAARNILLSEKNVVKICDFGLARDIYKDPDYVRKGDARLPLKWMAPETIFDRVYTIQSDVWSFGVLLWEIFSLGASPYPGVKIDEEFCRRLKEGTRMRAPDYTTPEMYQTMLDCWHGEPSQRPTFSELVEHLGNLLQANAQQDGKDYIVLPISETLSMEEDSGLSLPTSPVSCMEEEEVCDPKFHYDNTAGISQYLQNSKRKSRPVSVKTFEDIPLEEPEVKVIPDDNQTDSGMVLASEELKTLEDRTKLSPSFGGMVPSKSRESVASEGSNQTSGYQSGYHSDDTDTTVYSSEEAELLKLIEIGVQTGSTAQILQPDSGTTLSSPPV
Receptor tyrosine-protein kinase erbB-2, sequence (P04626 whole entry): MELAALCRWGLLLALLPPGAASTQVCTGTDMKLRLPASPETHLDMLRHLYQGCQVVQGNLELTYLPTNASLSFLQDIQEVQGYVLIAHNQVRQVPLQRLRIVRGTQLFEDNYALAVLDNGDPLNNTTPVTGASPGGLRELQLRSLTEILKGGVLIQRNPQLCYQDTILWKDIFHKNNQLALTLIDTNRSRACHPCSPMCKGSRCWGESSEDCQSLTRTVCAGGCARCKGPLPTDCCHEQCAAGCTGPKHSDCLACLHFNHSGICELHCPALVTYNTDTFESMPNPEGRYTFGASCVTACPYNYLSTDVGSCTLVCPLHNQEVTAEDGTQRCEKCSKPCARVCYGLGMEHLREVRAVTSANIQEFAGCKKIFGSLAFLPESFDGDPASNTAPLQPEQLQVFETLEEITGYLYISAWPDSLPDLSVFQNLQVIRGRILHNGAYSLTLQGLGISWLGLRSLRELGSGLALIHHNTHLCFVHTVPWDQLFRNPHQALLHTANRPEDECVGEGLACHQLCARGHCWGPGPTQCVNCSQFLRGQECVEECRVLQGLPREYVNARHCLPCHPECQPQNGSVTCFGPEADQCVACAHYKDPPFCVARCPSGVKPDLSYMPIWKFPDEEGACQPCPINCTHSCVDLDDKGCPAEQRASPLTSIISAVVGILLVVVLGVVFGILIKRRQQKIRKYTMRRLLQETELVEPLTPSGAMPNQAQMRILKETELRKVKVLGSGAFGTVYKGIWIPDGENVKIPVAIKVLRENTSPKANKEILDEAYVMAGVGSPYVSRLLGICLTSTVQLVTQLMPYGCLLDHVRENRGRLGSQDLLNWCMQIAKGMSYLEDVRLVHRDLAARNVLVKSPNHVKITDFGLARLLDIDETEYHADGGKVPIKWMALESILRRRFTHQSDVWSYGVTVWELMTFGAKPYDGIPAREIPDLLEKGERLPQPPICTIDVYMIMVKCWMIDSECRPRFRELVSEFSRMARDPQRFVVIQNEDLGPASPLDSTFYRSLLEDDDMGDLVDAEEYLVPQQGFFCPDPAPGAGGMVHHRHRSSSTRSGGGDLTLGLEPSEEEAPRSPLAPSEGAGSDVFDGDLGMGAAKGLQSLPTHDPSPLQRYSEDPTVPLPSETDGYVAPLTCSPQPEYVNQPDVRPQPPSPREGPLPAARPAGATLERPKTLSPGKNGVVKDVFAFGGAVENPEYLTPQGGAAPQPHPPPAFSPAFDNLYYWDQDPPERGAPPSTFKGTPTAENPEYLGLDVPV

IC50 [2]: > 1000 nM | AUC(0-inf) [3]: 44300 ng·h/mL | inhibition [4]: Dose-Dependent Effect | half-life [5]: 2.74 h | IC50 [6]: < 0.2 nM | IC50 [7]: 13.2 nM | IC50 [8]: > 1000 nM | IC50 [9]: > 1000 nM | Tmax [10]: 1.08 h | inhibition [11]: Dose-Dependent Effect
SMILES: CC(C)n1cc(C(=O)Nc2cc(F)c(-c3c[nH]c4ncnc(N)c34)cc2F)c(=O)c(-c2ccc(F)cc2)c1
Activity [1]: Non-Toxic
